# The source made the active and inactive calls. The calls are words filed in the database; no cut-off is given here.
# What was measured:
# Salmonella typhimurium [1] = experiment: Genotoxicity in Salmonella typhimurium TA98 assessed as revertant colonies at 50 uL/plate in absence of Sprague-Dawley rat S9 metabolic activation after 72 hrs by Ames test (reference value: 1); type: toxicity, organism-based; details: salmonella enterica subsp. enterica serovar typhimurium
# Salmonella typhimurium [2] = experiment: Genotoxicity in Salmonella typhimurium TA97A assessed as revertant colonies at 100 uL/plate in presence of Sprague-Dawley rat S9 metabolic activation after 72 hrs by Ames test (reference value: 1); type: toxicity, organism-based; details: salmonella enterica subsp. enterica serovar typhimurium
# Salmonella typhimurium [3] = experiment: Genotoxicity in Salmonella typhimurium TA98 assessed as revertant colonies at 1 uL/plate in absence of Sprague-Dawley rat S9 metabolic activation after 72 hrs by Ames test (reference value: 1); type: toxicity, organism-based; details: salmonella enterica subsp. enterica serovar typhimurium
# IB3-1 [4] = experiment: Inhibition of TNF-alpha induced IL-17 production in human IB3-1 cells at 1 uM preincubated for 5 hrs followed by TNF-alpha stimulation and measured after 24 hrs relative to control; type: functional
# How it was run: (§1)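 IB3-1 cells (CF patient, ΔF508/W1282X, adeno12/SV40-immortalized) grown in LHC-8 with 5% FBS, no gentamycin, 37°C/5% CO₂; 60% confluent monolayers seeded, compound added after 24 h, 5 h before 80 ng/ml TNF-α, then 24 h further incubation. Cytokines in supernatants measured by Bioplex 27-plex Luminex bead assay: beads, detection antibody, streptavidin–phycoerythrin, 30/30/10 min at room temperature.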
# Salmonella typhimurium [5] = experiment: Genotoxicity in Salmonella typhimurium TA1535 assessed as revertant colonies at 1 uL/plate in absence of Sprague-Dawley rat S9 metabolic activation after 72 hrs by Ames test (reference value: 1); type: toxicity, organism-based; details: salmonella enterica subsp. enterica serovar typhimurium
# Salmonella typhimurium [6] = experiment: Genotoxicity in Salmonella typhimurium TA98 assessed as revertant colonies at 5 uL/plate in absence of Sprague-Dawley rat S9 metabolic activation after 72 hrs by Ames test (reference value: 1); type: toxicity, organism-based; details: salmonella enterica subsp. enterica serovar typhimurium
# Salmonella typhimurium [7] = experiment: Genotoxicity in Salmonella typhimurium TA100 assessed as revertant colonies at 10 uL/plate in absence of Sprague-Dawley rat S9 metabolic activation after 72 hrs by Ames test (reference value: 1); type: toxicity, organism-based; details: salmonella enterica subsp. enterica serovar typhimurium
# Salmonella typhimurium [8] = experiment: Genotoxicity in Salmonella typhimurium TA1535 assessed as revertant colonies at 1 uL/plate in presence of Sprague-Dawley rat S9 metabolic activation after 72 hrs by Ames test (reference value: 1); type: toxicity, organism-based; details: salmonella enterica subsp. enterica serovar typhimurium
# Salmonella typhimurium [9] = experiment: Genotoxicity in Salmonella typhimurium TA98 assessed as revertant colonies at 1 uL/plate in presence of Sprague-Dawley rat S9 metabolic activation after 72 hrs by Ames test (reference value: 1); type: toxicity, organism-based; details: salmonella enterica subsp. enterica serovar typhimurium
# Salmonella typhimurium [10] = experiment: Genotoxicity in Salmonella typhimurium TA97A assessed as revertant colonies at 1 uL/plate in presence of Sprague-Dawley rat S9 metabolic activation after 72 hrs by Ames test (reference value: 1); type: toxicity, organism-based; details: salmonella enterica subsp. enterica serovar typhimurium
# Salmonella typhimurium [11] = experiment: Genotoxicity in Salmonella typhimurium TA97A assessed as revertant colonies at 5 uL/plate in presence of Sprague-Dawley rat S9 metabolic activation after 72 hrs by Ames test (reference value: 1); type: toxicity, organism-based; details: salmonella enterica subsp. enterica serovar typhimurium
# Salmonella typhimurium [12] = experiment: Genotoxicity in Salmonella typhimurium TA97A assessed as revertant colonies at 5 uL/plate in absence of Sprague-Dawley rat S9 metabolic activation after 72 hrs by Ames test (reference value: 1); type: toxicity, organism-based; details: salmonella enterica subsp. enterica serovar typhimurium
# Salmonella typhimurium [13] = experiment: Genotoxicity in Salmonella typhimurium TA1535 assessed as revertant colonies at 5 uL/plate in presence of Sprague-Dawley rat S9 metabolic activation after 72 hrs by Ames test (reference value: 1); type: toxicity, organism-based; details: salmonella enterica subsp. enterica serovar typhimurium
# Salmonella typhimurium [14] = experiment: Genotoxicity in Salmonella typhimurium TA98 assessed as revertant colonies at 5 uL/plate in presence of Sprague-Dawley rat S9 metabolic activation after 72 hrs by Ames test (reference value: 1); type: toxicity, organism-based; details: salmonella enterica subsp. enterica serovar typhimurium
# IB3-1 [15] = experiment: Inhibition of TNF-alpha induced IL-10 production in human IB3-1 cells at 1 uM preincubated for 5 hrs followed by TNF-alpha stimulation and measured after 24 hrs relative to control; type: functional; how it was run: as §1
# Salmonella typhimurium [16] = experiment: Genotoxicity in Salmonella typhimurium TA97A assessed as revertant colonies at 1 uL/plate in absence of Sprague-Dawley rat S9 metabolic activation after 72 hrs by Ames test (reference value: 1); type: toxicity, organism-based; details: salmonella enterica subsp. enterica serovar typhimurium
# Salmonella typhimurium [17] = experiment: Genotoxicity in Salmonella typhimurium TA1535 assessed as revertant colonies at 10 uL/plate in absence of Sprague-Dawley rat S9 metabolic activation after 72 hrs by Ames test (reference value: 1); type: toxicity, organism-based; details: salmonella enterica subsp. enterica serovar typhimurium
# Salmonella typhimurium [18] = experiment: Genotoxicity in Salmonella typhimurium TA100 assessed as revertant colonies at 5 uL/plate in presence of Sprague-Dawley rat S9 metabolic activation after 72 hrs by Ames test (reference value: 1); type: toxicity, organism-based; details: salmonella enterica subsp. enterica serovar typhimurium
# Salmonella typhimurium [19] = experiment: Genotoxicity in Salmonella typhimurium TA98 assessed as revertant colonies at 10 uL/plate in absence of Sprague-Dawley rat S9 metabolic activation after 72 hrs by Ames test (reference value: 1); type: toxicity, organism-based; details: salmonella enterica subsp. enterica serovar typhimurium
# Salmonella typhimurium [20] = experiment: Genotoxicity in Salmonella typhimurium TA100 assessed as revertant colonies at 100 uL/plate in absence of Sprague-Dawley rat S9 metabolic activation after 72 hrs by Ames test (reference value: 1); type: toxicity, organism-based; details: salmonella enterica subsp. enterica serovar typhimurium
# Salmonella typhimurium [21] = experiment: Genotoxicity in Salmonella typhimurium TA100 assessed as revertant colonies at 1 uL/plate in presence of Sprague-Dawley rat S9 metabolic activation after 72 hrs by Ames test (reference value: 1); type: toxicity, organism-based; details: salmonella enterica subsp. enterica serovar typhimurium
# Salmonella typhimurium [22] = experiment: Genotoxicity in Salmonella typhimurium TA97A assessed as revertant colonies at 10 uL/plate in absence of Sprague-Dawley rat S9 metabolic activation after 72 hrs by Ames test (reference value: 1); type: toxicity, organism-based; details: salmonella enterica subsp. enterica serovar typhimurium
# [23] = Inhibition of NF-kappaB (unknown origin) assessed as decrease in NF-kappaB/DNA interaction using 32P-labeled target NF-kappaB double-stranded oligonucleotide after 30 mins by EMSA; design: species or system Homo sapiens
# How it was run: (§2)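 Purified NF-κB p50 (0.1 µl/20 µl, 50 gsu) was combined with 0.25 ng of ³²P-labeled double-stranded NF-κB consensus oligonucleotide. Bound 30 min at room temperature, then run on 6% polyacrylamide in 0.25× TBE at 200 V. IC₅₀ is 50% inhibition of the complex.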
# Homo sapiens = species on record: Homo sapiens; experiment: Inhibition of NF-kappaB (unknown origin) assessed as decrease in NF-kappaB/DNA interaction at 12.5 to 100 uM using 32P-labeled target NF-kappaB double-stranded oligonucleotide after 30 mins by EMSA; how it was run: as §2
# Salmon testes DNA = experiment: Binding affinity to salmon testes DNA assessed as DNA intercalation by linear flow dichroism analysis; details: Salmonidae
# Salmonella typhimurium [24] = experiment: Genotoxicity in Salmonella typhimurium TA100 assessed as revertant colonies at 10 uL/plate in presence of Sprague-Dawley rat S9 metabolic activation after 72 hrs by Ames test (reference value: 1); type: toxicity, organism-based; details: salmonella enterica subsp. enterica serovar typhimurium
# Salmonella typhimurium [25] = experiment: Genotoxicity in Salmonella typhimurium TA1535 assessed as revertant colonies at 100 uL/plate in absence of Sprague-Dawley rat S9 metabolic activation after 72 hrs by Ames test (reference value: 1); type: toxicity, organism-based; details: salmonella enterica subsp. enterica serovar typhimurium
# Salmonella typhimurium [26] = experiment: Genotoxicity in Salmonella typhimurium TA98 assessed as revertant colonies at 10 uL/plate in presence of Sprague-Dawley rat S9 metabolic activation after 72 hrs by Ames test (reference value: 1); type: toxicity, organism-based; details: salmonella enterica subsp. enterica serovar typhimurium
# Salmonella typhimurium [27] = experiment: Genotoxicity in Salmonella typhimurium TA1535 assessed as revertant colonies at 5 uL/plate in absence of Sprague-Dawley rat S9 metabolic activation after 72 hrs by Ames test (reference value: 1); type: toxicity, organism-based; details: salmonella enterica subsp. enterica serovar typhimurium
# Salmonella typhimurium [28] = experiment: Genotoxicity in Salmonella typhimurium TA97A assessed as revertant colonies at 50 uL/plate in presence of Sprague-Dawley rat S9 metabolic activation after 72 hrs by Ames test (reference value: 1); type: toxicity, organism-based; details: salmonella enterica subsp. enterica serovar typhimurium
smiles,measurement,setting,value
CCc1cc2c(C(C)C)cc(=O)oc2c2c(C)coc12,T/C,Salmonella typhimurium [1],1.2
same,T/C,Salmonella typhimurium [2],1
same,T/C,Salmonella typhimurium [3],1.1
same,inhibition at 1 µM,IB3-1 [4],> 20%
same,T/C,Salmonella typhimurium [5],1.1
same,T/C,Salmonella typhimurium [6],1.2
same,T/C,Salmonella typhimurium [7],0.8
same,T/C,Salmonella typhimurium [8],1.1
same,T/C,Salmonella typhimurium [9],0.8
same,T/C,Salmonella typhimurium [10],1
same,T/C,Salmonella typhimurium [11],1.1
same,T/C,Salmonella typhimurium [12],0.9
same,T/C,Salmonella typhimurium [13],0.9
same,T/C,Salmonella typhimurium [14],0.6
same,inhibition at 1 µM,IB3-1 [15],> 20%
same,T/C,Salmonella typhimurium [16],1.1
same,T/C,Salmonella typhimurium [17],0.9
same,T/C,Salmonella typhimurium [18],1.1
same,T/C,Salmonella typhimurium [19],1.3
same,T/C,Salmonella typhimurium [20],0.9
same,T/C,Salmonella typhimurium [21],1.1
same,T/C,Salmonella typhimurium [22],1.2
same,IC50,[23],7.4 µM
same,inhibition,Homo sapiens,Active
same,Activity,Salmon testes DNA,inactive
same,T/C,Salmonella typhimurium [24],1
same,T/C,Salmonella typhimurium [25],0.9
same,T/C,Salmonella typhimurium [26],0.7
same,T/C,Salmonella typhimurium [27],1.1
same,T/C,Salmonella typhimurium [28],1.2
